Results taken from paper PMC3712066 (Diabetes, 2013).

Key:
[1] = tested on: rats with streptozotocin-induced diabetes mellitus (STZ-DM); assay: Electroretinography; format: in vivo, Sprague-Dawley rats; details: diabetic rats, SST eye drops 10 mg/mL once daily; scotopic
Method in brief: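 Scotopic ERG was recorded in both eyes before treatment and on day 14, after at least 1 h dark adaptation. Rats were under isoflurane with 0.5% proparacaine topically. b-wave amplitude and implicit time were measured to ISCEV definitions after scotopic flash (0 db). Animals were STZ-diabetic rats on daily 10 mg/mL drops or saline vehicle. Paired t test within group; means ± SD.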

[2] = tested on: AMPA-induced neurotoxicity; details: intravitreal administration; cited from earlier work
[3] = tested on: rats with streptozotocin-induced diabetes mellitus (STZ-DM); assay: Assessment of retinal apoptosis; format: in vivo, Sprague-Dawley rats; details: TUNEL; SST eye drops 10 mg/mL once daily, 15 days
[4] = tested on: FasL, caspase-8, Bid, active caspase-3, BclxL; assay: Proapoptotic and survival signaling in neuroretina; format: in vivo, Sprague-Dawley rats; details: neuroretina of diabetic rats; SST eye drops 10 mg/mL; Western blot
Method in brief: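 Neuroretina protein extracts were Western blotted for FasL, caspase-8, Bid, Bim, BclxL and active caspase-3, with α-tubulin as loading control. Autoradiograms were quantified by scanning densitometry as arbitrary units, means ± SD. Tissue came from STZ-diabetic rats given daily 10 mg/mL drops or saline vehicle for 14 days, and from nondiabetic controls.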

[5] = tested on: glutamate/aspartate transporter (GLAST); assay: GLAST expression in retina; format: in vivo, Sprague-Dawley rats; details: diabetic rats treated with SST eye drops 10 mg/mL
Method in brief: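 GLAST mRNA by real-time PCR, normalized to β-actin (relative quantification). For protein, paraffin retinal sections were retrieved in 10 mmol/L sodium citrate pH 6.0 and blocked 1 h at room temperature in 2% BSA/0.05% Tween PBS. They were probed with anti-GLAST 1:200, then Alexa Fluor 488 anti-rabbit (1 h), with DAPI. Fluorescence intensity was quantified as for GFAP. Rats were STZ-diabetic on daily drops or saline.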

[6] = Ophthalmological examinations; format: in vivo, Sprague-Dawley rats; details: SST eye drops 10 mg/mL, 20 µL once daily; baseline and follow-up (days 7 and 13)
Method in brief: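 All animals had slit lamp biomicroscopy, indirect ophthalmoscopy and intraocular pressure measurement at baseline and on days 7 and 13 posttreatment. Groups were nondiabetic controls on vehicle, and STZ-diabetic (60 mg/kg i.v.) male Sprague-Dawley rats on once-daily drops of test compound (10 mg/mL) or 0.9% NaCl vehicle.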

[7] = tested on: rats with streptozotocin-induced diabetes mellitus (STZ-DM); assay: Assessment of glial activation; format: in vivo, Sprague-Dawley rats; details: dose-response; SST eye drops 0.5 mg/mL compared with 2 or 10 mg/mL
Method in brief: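 Male Sprague-Dawley rats made diabetic with STZ 60 mg/kg i.v. (glucose above 250 mg/dL). One drop daily for 14 days, plus one ~1 h before necropsy; saline vehicle; dose-response at 10, 2, 0.5 mg/mL. Paraffin retinal sections blocked in PBS/1% BSA/0.05% Triton X-100. Rabbit anti-GFAP 1:100, 36 h at 4C; Alexa Fluor 568 secondary. Scored 0–5 by GFAP extent, endfeet/GCL to ONL.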

Substance: Somatostatin [SST]
- b-wave amplitude, day 14 vs day −1 [1]: no reduction of b-wave amplitude was observed
- b-wave implicit time, day 14 vs day −1 [1]: did not increase
- protection of the retina from AMPA-induced neurotoxicity [2]: protects the retina from AMPA-induced neurotoxicity
- ratio of apoptosis in all retinal layers vs diabetic rats treated with placebo [3]: significantly lower
- BclxL expression [4]: greatly improved
- diabetes-induced downregulation of GLAST gene and protein expression [5]: this downregulation was prevented
- GLAST protein levels in comparison with nondiabetic rats ([5]; immunofluorescence): even increased
- differences in the cornea, pupil size, or intraocular pressure among groups [6]: No significant differences
- effect in preventing glial activation and apoptosis [7]: significantly lower than that obtained using either 2 or 10 mg/mL
